Screens (PubChem)
PMI act hi M6P – PMI (human) activation, high substrate | P34949 | activation factor at 20 µM | coupled PMI enzyme assay, resazurin fluorescence, 20 min; active compounds read high; 1 = untreated enzyme, 0 = substrate-free blank | 190,000 tested, 0.34% active;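 active = activation factor of 2 or more at 20 µM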
Target sequence (P34949 whole entry, looked up): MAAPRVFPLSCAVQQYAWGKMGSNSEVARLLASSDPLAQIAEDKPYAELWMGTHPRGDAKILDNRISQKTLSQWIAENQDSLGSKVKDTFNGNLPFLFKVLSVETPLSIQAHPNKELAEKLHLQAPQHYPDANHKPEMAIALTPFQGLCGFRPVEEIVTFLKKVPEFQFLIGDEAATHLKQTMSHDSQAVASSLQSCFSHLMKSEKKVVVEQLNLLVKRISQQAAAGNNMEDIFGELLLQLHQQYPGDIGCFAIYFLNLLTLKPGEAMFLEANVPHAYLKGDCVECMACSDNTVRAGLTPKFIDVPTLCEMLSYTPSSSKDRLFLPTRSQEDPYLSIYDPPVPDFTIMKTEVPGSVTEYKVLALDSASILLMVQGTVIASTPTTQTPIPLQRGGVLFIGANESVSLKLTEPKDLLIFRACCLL
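Test system: human phosphomannose isomerase with PGI, G6PDH, diaphorase coupling enzymes; amount: 15 ng/mL PMI; incubation: enzyme reaction with compound 20 min at room temperature; technique: resorufin fluorescence (Ex 544/Em 590 nm) from resazurin via diaphorase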
HCT116 PTEN-null – growth suppressors of cells with PTEN tumor suppressor deletion; HCT116 PTEN-null viability, CellTiter-Glo, 60 h; active compounds read low; viability, % at 10 µM; 140,000 tested, 1.2% active; AID 827;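 active = viability at or below a set limit, 4 SD under the median of all tested compounds, cut at about 3.7% in these data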;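 note: PTEN knockout HCT116 line with beta catenin targeted HCT116 as companion control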
PMI activator – activators of human phosphomannose isomerase; purified human PMI, coupled resazurin fluorescence, 20 min; active compounds read high; 1 = vehicle control, 0 substrate-free wells; activation factor at 20 µM; P34949; 190,000 tested, 0.005% active; AID 1214;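 active = activation factor of 2 or more at 20 µM, relative to plate controls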
HCT116 bCat-KO – beta-catenin-lacking colon tumor cell growth suppression; HCT116 beta-catenin knockout viability, CellTiter-Glo, 60 h; active compounds read low; viability, % at 10 µM; 140,000 tested, 1.5% active; AID 818;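 active = viability at or under a set limit, the compound median less 4 SD, cut at about 6% in these data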
L major viab – reduces viability of Leishmania major promastigotes; resazurin fluorescence viability; inhibition, % at 10 µM; 200,000 tested, 9% active; AID 1063; in the data active = inhibition above about 50%;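 note: promastigotes grown with compound for 44 hours at 28 °C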
Large screens that a line does not name were inactive. Only some compounds are listed: those with a hit (about 9.6% of all), similar ones and a draw of the others.

COc1cccc(NC(=O)N2CCN(c3cccc(C)c3C)CC2)c1	L major viab 81
COc1ccc(NC(=O)NCCCN2CCN(c3cc(C)ccc3C)CC2)cc1	HCT116 PTEN-null 1.4, HCT116 bCat-KO 1.4
COc1ccccc1N1CCN(C(=O)c2ccc3nc[nH]c3c2)CC1	none
CCN(CC(=O)NC1CCS(=O)(=O)C1)S(=O)(=O)c1ccc(C)c(C)c1 (stereo not given)	L major viab 55
CCOC(=O)c1c(NC(=O)C(=O)N/N=C/c2ccccc2O)sc2c1CCCCC2	L major viab 99
O=C(Nc1nnc(SCc2ccc(F)cc2)s1)c1ccccn1	L major viab 99 (no result: HCT116 PTEN-null, HCT116 bCat-KO)
CCc1ccc2[nH]c3nc(SCc4nnc(-c5ccc(C)cc5)o4)nnc3c2c1	none
COc1ccc(C(C(=O)NC2CCCC2)N(C(=O)c2snc(-c3ccc(F)cc3)c2N)c2ccc(OC)cc2)cc1 (stereo not given)	L major viab 63
COc1ccc(CCNC(=O)C2CCC(CNc3c(N4CCCC4)c(=O)c3=O)CC2)cc1OC (stereo not given)	none
O=C(Nc1cc(Sc2nc3ccccc3s2)cc([N+](=O)[O-])c1)c1cccc(F)c1F	L major viab 73
CCCCC(CC)CNC(=O)Cn1c(=S)[nH]c2ncccc2c1=O (stereo not given)	none (no result: HCT116 PTEN-null, HCT116 bCat-KO)
Oc1ccc(CNCC2COc3ccccc3O2)cc1 (stereo not given)	L major viab 88
COc1ccc(CNCC(O)(c2ccccc2)c2ccc(Cl)cc2)cc1 (stereo not given)	none
O=C(O)CCc1nn2c3ccccc3nc2n(Cc2ccccc2)c1=O	none (no result: HCT116 PTEN-null, HCT116 bCat-KO)
O=C(Cc1ccccc1F)Nc1nc(-c2cccnc2)cs1	L major viab 52.3 (no result: HCT116 PTEN-null, HCT116 bCat-KO)
CC(C)CCNC(=O)Cn1c(=O)oc2cc(S(=O)(=O)N3CCc4ccccc43)ccc21	L major viab 98.8
O=C(NCc1cccnc1)C(=O)NCC(c1ccco1)N1CCN(c2ccccc2F)CC1 (stereo not given)	L major viab 56
O=C1CCCC2=C1C(c1cccc(O)c1)c1c(ccc3ncccc13)N2 (stereo not given)	none (no result: HCT116 PTEN-null, HCT116 bCat-KO)
C=C(C)CNC(=S)NNC(=O)CCn1c2ccc(Cl)cc2c2cc(Cl)ccc21	HCT116 PTEN-null 3.5, HCT116 bCat-KO 2.7
Cc1ccn2c(NC3CCCC3)c(-c3ccccn3)nc2c1	L major viab 100.6 (no result: HCT116 PTEN-null, HCT116 bCat-KO)
COc1ccc(C(=O)C(CN2CCOCC2)c2ccccc2)cc1 (stereo not given)	HCT116 PTEN-null 1.6, HCT116 bCat-KO 3.4, L major viab 100.6
CC(=O)Nc1ccc(NC(=O)C2CCCN(C(=O)c3ccc(Cl)cc3)C2)cc1 (stereo not given)	none (no result: HCT116 PTEN-null, HCT116 bCat-KO)
COc1ccc(-c2nnc(NC(=O)c3ccc(S(=O)(=O)N4COCC4(C)C)cc3)o2)cc1	L major viab 99
COc1ccc(CNC(=O)Cn2nnc(-c3ccc(NC(=O)C4CCCCC4)cc3)n2)cc1	none
O=C(c1ccc(CS(=O)(=O)c2ccc(Br)cc2)o1)N1CCN(C2CCCCC2)CC1	L major viab 99
CC(=O)N1c2ccccc2N(Cc2ccc(C)cc2C)C(=O)C1(C)C	L major viab 93.7
CCOc1ccc(-c2csc(NC(=O)c3ccc(S(=O)(=O)N4CCc5ccccc5C4)cc3)n2)cc1	none
CCN(CC)c1ccc2c(C)c(Cl)c(=O)oc2c1	none (no result: HCT116 PTEN-null, HCT116 bCat-KO)
CC(C)N=c1scc(-c2cccs2)n1/N=C/c1ccc(O)c(O)c1O	none
O=C(NC(=S)NCC1CCCO1)c1ccc(Br)o1 (stereo not given)	none (no result: HCT116 PTEN-null, HCT116 bCat-KO)
Cc1ccc(OCCCNCCO)c(Br)c1	L major viab 73
O=C(CCc1ccccc1)NNC(=O)c1ccccc1C(=O)O	L major viab 60
Cc1c(Cl)cccc1NC(=S)N1CCCN(Cc2ccccc2F)C1	L major viab 82 (no result: HCT116 PTEN-null, HCT116 bCat-KO)
CCOc1ccc(-c2[nH]nc3c2C(c2ccc4c(c2)OCO4)C(C#N)=C(N)O3)cc1OC (stereo not given)	L major viab 51
Cc1ccc(C(=O)CSC2=C(C#N)C(c3ccco3)C3=C(CC(C)(C)CC3=O)N2)cc1 (stereo not given)	L major viab 90
COc1cc(/C=C2\SC(=S)N(Nc3ccccc3)C2=O)ccc1O	none
Cn1cc(Cl)c(C(=O)N2CCN(c3ncccn3)CC2)n1	none
CCCN1CCN(S(=O)(=O)c2ccc(OC)c(Br)c2)CC1	L major viab 96.0
Cc1ccc2[nH]c(=O)c(CN(Cc3cccs3)Cc3nnnn3CC3CCCO3)cc2c1 (stereo not given)	none
Cc1ccc(Nc2ncccc2C(=O)NCc2cccs2)c(C)c1	L major viab 95.7
Cc1ccc(C(=O)N2CCN(c3ncnc4c3cnn4-c3ccccc3)CC2)cc1	L major viab 53.0 (no result: PMI act hi M6P, HCT116 PTEN-null, PMI activator, HCT116 bCat-KO)
CN(C)c1ccc(C=NCC2COc3ccccc3O2)cc1 (stereo not given)	none (no result: HCT116 PTEN-null, HCT116 bCat-KO)
Cc1ccc(NC(=O)Cn2nc(C)c(S(=O)(=O)N(C)C)c2C)cc1C	none (no result: HCT116 PTEN-null, HCT116 bCat-KO)
COc1ccc(-c2nsc(SCC(=O)NCc3ccc4c(c3)OCO4)n2)cc1	L major viab 99
CC1CCCC(N2C(=O)NC(NC(=O)c3ccco3)(C(F)(F)F)C2=O)C1C (stereo not given)	L major viab 56.0
CC(C)N(Cc1cn(C)nc1-c1cccc(Cl)c1)Cc1nccn1C	none (no result: HCT116 PTEN-null, HCT116 bCat-KO)
Cc1ccc(Cl)cc1N(CC(=O)Nc1cccc(N(C)S(C)(=O)=O)c1)S(C)(=O)=O	none (no result: HCT116 PTEN-null, HCT116 bCat-KO)
Cc1nc2ccccn2c1C(=O)N=Nc1c(O)n(CCC(C)C)c2ccccc12	L major viab 66.9
CC1(C)CC(N2CCCCC2)=CC(=[N+]2CCCCC2)C1	L major viab 100 (no result: HCT116 PTEN-null, HCT116 bCat-KO)
CCOP(=O)(OCC)C(NC(=O)c1cccs1)C(F)(F)F (stereo not given)	none (no result: HCT116 PTEN-null, HCT116 bCat-KO)
COc1ccc(C(=O)C(CN2CCCC2)c2ccccc2)cc1 (stereo not given)	HCT116 PTEN-null 1.1, HCT116 bCat-KO 2.2, L major viab 100.4
O=C(Nc1nccs1)C1CCN(S(=O)(=O)c2cccs2)CC1	none (no result: HCT116 PTEN-null, HCT116 bCat-KO)
C=CCNCCOCCOc1ccc(Cl)cc1C(C)(C)C	L major viab 99.5
Cc1cc(NCCO)c2ccccc2n1	none
COCc1[nH]nc2c1C(c1ccc(OC)c(OC)c1)C(C#N)=C(N)O2 (stereo not given)	none
COc1cccc(C(=O)NC(=S)N2CCN(c3ccc(C(F)(F)F)cc3[N+](=O)[O-])CC2)c1	L major viab 51
Cc1ccc(C)c(N2CCN(C(=O)c3ccc(Cn4c(=O)[nH]c5ccccc5c4=O)cc3)CC2)c1	L major viab 98
COc1ccccc1NC(=S)N(CCN1CCCCCC1)Cc1cccs1	L major viab 57 (no result: HCT116 PTEN-null, HCT116 bCat-KO)
CCOC(=O)Cc1c(C)nc(SC)[nH]c1=O	none (no result: HCT116 PTEN-null, HCT116 bCat-KO)
Cc1cc(C)cc(NS(=O)(=O)c2ccc(NC(=O)C3CCCCC3C(=O)O)cc2)c1 (stereo not given)	none
CC(=O)c1cc(CN2CCN(Cc3ccccc3)C(CCO)C2)cs1 (stereo not given)	L major viab 65 (no result: HCT116 PTEN-null, HCT116 bCat-KO)
Oc1ccc(/C=N/NC(=S)NCCN2CCOCC2)c(O)c1	L major viab 95.9 (no result: HCT116 PTEN-null, HCT116 bCat-KO)
C/C(=C\c1ccccc1)CN1CCC(C(=O)N2CCC(C)CC2)CC1	L major viab 93
